Assay [1] relates to C3H 10T1/2. Nature of the assay: Activation of 1650 bp mouse Ngn2 promoter activity expressed in mouse C3H10T1/2 cells at 100 uM incubated for 24 hrs by luciferase reporter gene assay relative to untreated control. Type of assay: cell-based. The gist of the method: (§1)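 C3H10T1/2 mesenchymal progenitor cells stably transfected with a luciferase reporter carrying the mouse Ngn2 promoter region (1650 bp). Cells were exposed for 24 h in 0.1% DMSO, with DMSO as negative control and baicalin (100 μM) as positive control. Luciferase output was read, n = 3, SD. Cytotoxicity to the same cells was measured in parallel by fluorimetric microculture assay (esterase hydrolysis of fluorescein diacetate).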
(In general: In a reporter assay the amount or activity of a reporter protein is the signal.)

In assay [2] the test system is C3H 10T1/2. Nature of the assay: Activation of 1650 bp mouse Ngn2 promoter activity expressed in mouse C3H10T1/2 cells at 2.5 to 20 uM incubated for 24 hrs by luciferase reporter gene assay. Type of assay: cell-based. The gist of the method: as §1
The species entered for assay [3] is Mus musculus. Nature of the assay: Induction of NT3 mRNA expression in mouse C17.2 cells at 20 uM incubated for 4 days by real-time RT-PCR method. Type of assay: functional, cell-based. The method, boiled down: (§2)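 Mouse C17.2 neural stem cells were treated at 20 μM for 4 days, with baicalin (20 μM) as positive control. Total RNA was isolated and Ngn2, Ngn1, NeuroD2 and NT3 transcripts were quantified by real-time RT-PCR. mRNA levels were normalized to GAPDH; SD shown.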
For orientation: Quantitative PCR measures a nucleic acid by following its amplification.

The species entered for assay [4] is Mus musculus. Nature of the assay: Induction of NeuroD2 mRNA expression in mouse C17.2 cells at 20 uM incubated for 4 days by real-time RT-PCR method. Type of assay: functional, cell-based. The method, boiled down: as §2
The species named for assay [5] is Mus musculus. Nature of the assay: Induction of Ngn2 mRNA expression in mouse C17.2 cells at 20 uM incubated for 4 days by real-time RT-PCR method. The assay is classed as functional, cell-based. The gist of the method:
as §2

The species entered for assay [6] is Mus musculus. The assay can be described thus: Induction of Ngn1 mRNA expression in mouse C17.2 cells at 20 uM incubated for 4 days by real-time RT-PCR method. The assay is classed as functional, cell-based. The method, boiled down:
as §2

For assay [7], the species on record is Mus musculus. Nature of the assay: Induction of cell differentiation of mouse C17.2 cells assessed as appearance of differentiated cell bodies. The assay is classed as functional.
Assay [8] concerns C3H 10T1/2. The assay can be described thus: Activation of 1650 bp mouse Ngn2 promoter activity expressed in mouse C3H10T1/2 cells at 20 uM incubated for 24 hrs by luciferase reporter gene assay relative to baicalin. The assay is classed as cell-based. The method, boiled down:
as §1

Assay [9] concerns C3H 10T1/2. The assay can be described thus: Activation of 1650 bp mouse Ngn2 promoter activity expressed in mouse C3H10T1/2 cells at 20 uM incubated for 24 hrs by luciferase reporter gene assay relative to untreated control. The assay is classed as cell-based. The gist of the method:
as §1

Calls of active or inactive are those of the source. The calls are words filed in the database; no cut-off is given here.

In turn, `O=C(O)[C@H]1O[C@@H](Oc2cc3oc(-c4ccccc4)cc(=O)c3c(O)c2O)[C@H](O)[C@@H](O)[C@@H]1O` displayed a fold change (FC) in the assay with C3H 10T1/2 [1] of 1.5.

On to `OCc1ccc2nc3c(O)cccc3cc2c1`, for which the outcome with C3H 10T1/2 [2] was inactive. Further, the result in the assay listed under Mus musculus [3], in the assay listed under Mus musculus [4], in the assay filed under Mus musculus [5], in the assay listed under Mus musculus [6] and in the assay filed under Mus musculus [7] was Active.

As for `OCc1cc(O)c2nc3c(O)cccc3cc2c1`, the result in the assay on C3H 10T1/2 [2] was inactive.

In the case of `OCc1cc(O)c2nc3ccccc3cc2c1`, the Activity result in the assay with C3H 10T1/2 [2] is “Dose-dependent effect”. Further, the outcome in the assay filed under Mus musculus [3], in the assay filed under Mus musculus [4], in the assay listed under Mus musculus [5], in the assay filed under Mus musculus [6] and in the assay filed under Mus musculus [7] was Active. The fold change (FC) was found to be 1.9 with C3H 10T1/2 [8] and 2.8 with C3H 10T1/2 [9].
